In ChEMBL document CHEMBL1130286, “Nicotinamide derivatives as a new class of gastric H+/K(+)-ATPase inhibitors. 1. Synthesis and structure-activity relationships of N-substituted 2-(benzhydryl- and benzylsulfinyl)nicotinamides” (J Med Chem, 1997):
Calls of active or inactive are those of the source. The rule behind the calls is not given here.

What was measured:
[1] = tested on: Potassium-transporting ATPase (Oryctolagus cuniculus); assay: Percent inhibition of [14C]aminopyrine (AP) accumulation in dibutyryl cAMP stimulated rbbit parietal cells at 10 uM
Oryctolagus cuniculus [2] = species on record: Oryctolagus cuniculus; assay: Percent inhibition of [14C]aminopyrine (AP) accumulation stimulated by dibutyryl uM; Not effective; format: functional
Method in brief: (§1)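 Parietal cells were isolated from rabbit gastric tissue, and the cell-rich fraction (1-2 × 10⁷ cells/300 µL) was put in Earle's balanced salt solution. The medium held 5.6 kBq [¹⁴C]aminopyrine, 25 mM HEPES-NaOH pH 7.4, 0.2% BSA and test compound. Cells were stimulated with 1 mM dbcAMP at 37 °C for 30 min under 95% O₂/5% CO₂, then centrifuged, solubilized and scintillation-counted. Counts with 0.1 mM dinitrophenol were subtracted, and IC50 came from regression lines.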

[3] = t1/2 is the time taken for the conversion of nicotinamides to isothiazolopyridine at pH=1.0; format: ADME
Method in brief: (§2)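 Compound from a 10 µM DMSO solution was diluted into 100 mM HCl (pH 1) or pH-adjusted McIlvaine buffer (pH 3-7) containing Triton. Mixtures were incubated at 37 °C for various times. Remaining compound was measured by reversed-phase C18 HPLC (CH₃CN/10 mM phosphate pH 7.0) with UV detection at 254 nm, and half-lives were determined from these time points.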

[4] = t1/2 is the time taken for the conversion of nicotinamides to isothiazolopyridine at pH=3.0; format: ADME
Method in brief: as §2

Rattus norvegicus [5] = species on record: Rattus norvegicus; assay: Inhibition of histamine induced gastric acid secretion in pylorus-ligated rats; format: functional; settings: Stomach
Method in brief: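 Male Wistar rats (~200 g) were fasted 24 h with water allowed, 4-7 per group. Under urethane (1 g/kg) the pylorus was ligated, and drug or vehicle was given intraduodenally right after ligation. Histamine (30 mg/kg) was given sc 30 min later. After 3 h, gastric juice volume was measured and acid titrated to pH 7 with 0.01 N NaOH. Total acid output versus controls gave percent inhibition.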

[6] = molecular target: Potassium-transporting ATPase (Sus scrofa, UniProt P19156); assay: Inhibition of porcine gastric H+/K+ ATPase; format: tissue-based, Stomach
Potassium-transporting ATPase, sequence (P18434 whole entry): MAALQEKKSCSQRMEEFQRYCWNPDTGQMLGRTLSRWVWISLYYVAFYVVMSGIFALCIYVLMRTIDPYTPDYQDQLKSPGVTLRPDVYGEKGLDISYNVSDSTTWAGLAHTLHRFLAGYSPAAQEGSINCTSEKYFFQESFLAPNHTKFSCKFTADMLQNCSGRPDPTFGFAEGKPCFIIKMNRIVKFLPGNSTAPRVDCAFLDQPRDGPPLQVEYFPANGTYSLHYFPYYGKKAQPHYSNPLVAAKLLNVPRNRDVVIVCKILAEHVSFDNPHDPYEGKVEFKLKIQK
Potassium-transporting ATPase, sequence (P19156 whole entry): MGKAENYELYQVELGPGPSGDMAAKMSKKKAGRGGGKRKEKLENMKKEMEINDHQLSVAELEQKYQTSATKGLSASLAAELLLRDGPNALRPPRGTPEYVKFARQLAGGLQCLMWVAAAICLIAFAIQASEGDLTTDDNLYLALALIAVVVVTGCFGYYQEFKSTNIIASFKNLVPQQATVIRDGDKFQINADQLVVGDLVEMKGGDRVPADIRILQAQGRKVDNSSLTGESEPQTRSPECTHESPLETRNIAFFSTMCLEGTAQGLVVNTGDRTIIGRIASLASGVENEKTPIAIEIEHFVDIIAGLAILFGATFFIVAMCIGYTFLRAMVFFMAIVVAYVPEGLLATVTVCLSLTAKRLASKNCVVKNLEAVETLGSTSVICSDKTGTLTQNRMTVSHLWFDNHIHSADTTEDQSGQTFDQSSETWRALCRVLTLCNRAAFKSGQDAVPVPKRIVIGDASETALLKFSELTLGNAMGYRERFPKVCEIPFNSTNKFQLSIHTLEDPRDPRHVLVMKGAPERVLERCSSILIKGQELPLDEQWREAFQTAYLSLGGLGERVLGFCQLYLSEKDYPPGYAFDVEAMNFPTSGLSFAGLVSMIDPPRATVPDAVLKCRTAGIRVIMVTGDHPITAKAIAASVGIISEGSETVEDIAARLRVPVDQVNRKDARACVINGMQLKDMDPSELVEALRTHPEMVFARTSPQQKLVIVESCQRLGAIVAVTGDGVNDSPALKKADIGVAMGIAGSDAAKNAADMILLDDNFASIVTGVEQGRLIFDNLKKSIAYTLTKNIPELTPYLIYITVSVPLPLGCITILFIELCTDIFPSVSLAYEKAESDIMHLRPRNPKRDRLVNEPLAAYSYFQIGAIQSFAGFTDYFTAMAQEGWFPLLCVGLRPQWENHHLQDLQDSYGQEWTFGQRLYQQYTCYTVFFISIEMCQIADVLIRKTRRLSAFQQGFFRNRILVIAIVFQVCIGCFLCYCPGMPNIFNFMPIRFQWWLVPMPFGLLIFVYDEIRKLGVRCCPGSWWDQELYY
Method in brief: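 Porcine gastric microsomes (15 µg protein) were preincubated 30 min at 37 °C with compound in 50 mM Tris-HCl pH 7.4, 4 mM MgCl₂ and 5 µg/mL gramicidin, with or without 20 mM KCl. Reaction was started with 2 mM ATP (final) and run 20 min at 37 °C, then stopped with trichloroacetic acid. Released phosphate was measured by the Sanui method. Activity was the K⁺-dependent rate, with the K⁺-free rate subtracted.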

[7] = molecular target: Potassium-transporting ATPase (Oryctolagus cuniculus); assay: Inhibition of [14C]aminopyrine (AP) accumulation stimulated by dibutyryl cyclic AMP in isolated rabbit parietal cells
[8] = t1/2 is the time taken for the conversion of nicotinamides to isothiazolopyridine at pH=5.0; format: ADME
Method in brief: as §2

[9] = t1/2 is the time taken for the conversion of nicotinamides to isothiazolopyridine at pH=7.0; format: ADME
Method in brief: as §2

Rattus norvegicus [10] = assay: Percent inhibition of histamine induced gastric acid secretion in pylorus-ligated rats at 100 mg/Kg intraduodenal dose; settings: Stomach
Oryctolagus cuniculus [11] = species on record: Oryctolagus cuniculus; assay: Percent inhibition of [14C]aminopyrine (AP) accumulation stimulated by dibutyryl uM; format: functional
Method in brief: as §1

Oryctolagus cuniculus [12] = species on record: Oryctolagus cuniculus; assay: Percent inhibition of [14C]aminopyrine (AP) accumulation stimulated by dibutyryl cyclic AMP in isolated rabbit parietal cells; format: functional
Method in brief: as §1

Rattus norvegicus [13] = assay: Percent inhibition of histamine induced gastric acid secretion in pylorus-ligated rats at 3 mg/Kg intraduodenal dose; settings: Stomach
Rattus norvegicus [14] = assay: Percent inhibition of histamine induced gastric acid secretion in pylorus-ligated rats at 10 mg/Kg intraduodenal dose; settings: Stomach
Rattus norvegicus [15] = assay: Percent inhibition of histamine induced gastric acid secretion in pylorus-ligated rats at 100 mg/Kg […] dose; Not effective; format: functional, organism-based; settings: Stomach
Rattus norvegicus [16] = assay: Percent inhibition of histamine induced gastric acid secretion in pylorus-ligated rats at 100 mg/Kg intraduodenal dose; Not effective; settings: Stomach

O=C(Nc1c2ccccc2nc2ccccc12)c1cccnc1[S+]([O-])C(c1ccccc1)c1ccccc1 (stereo not given)
inhibition [1]: 47.6%

COc1ncccc1NC(=O)c1cccnc1[S+]([O-])C(c1ccccc1)c1ccccc1 (stereo not given)
inhibition (Oryctolagus cuniculus [2]): inactive

CCOc1cc(OC)ccc1C[S+]([O-])c1ncccc1C(=O)Nc1ccncc1 (stereo not given)
half-life [3]: < 1.2 min
half-life [4]: 0.71 h
ED50 (Rattus norvegicus [5]): 19 mg/kg
IC50 [6]: > 100 µM
IC50 [7]: 0.45 µM

Nc1ccc(NC(=O)c2cccnc2[S+]([O-])C(c2ccccc2)c2ccccc2)cc1 (stereo not given)
inhibition [1]: 57.4%

Cc1c(OCC(F)(F)F)ccnc1C[S+]([O-])c1nc2ccccc2[nH]1 (stereo not given) [LANSOPRAZOLE]
half-life [8]: 16.8 min
half-life [9]: 6.08 h

CC(C)CNC(=O)c1cccnc1[S+]([O-])C(c1ccccc1)c1ccccc1 (stereo not given)
inhibition [1]: 1.3%

Cc1ccc(C(c2ccc(C)cc2)[S+]([O-])c2ncccc2C(=O)Nc2ccncc2)cc1 (stereo not given)
IC50 [7]: 1.5 µM
inhibition in vivo at 100 mg/kg (Rattus norvegicus [10]): 48.1%

CN(C)c1ccc(NC(=O)c2cccnc2[S+]([O-])C(c2ccccc2)c2ccccc2)cc1 (stereo not given)
inhibition [1]: 58.3%

COc1cc(C)c(C[S+]([O-])c2ncccc2C(=O)Nc2ccncc2)c(OC)c1 (stereo not given)
half-life [3]: < 1.2 min
half-life [4]: 0.09 h
half-life [8]: 257 min
ED50 (Rattus norvegicus [5]): 5.7 mg/kg
IC50 [6]: > 100 µM
IC50 [7]: 0.46 µM

CN(C)CCc1ccc(NC(=O)c2cccnc2[S+]([O-])C(c2ccccc2)c2ccccc2)cc1 (stereo not given)
Inhibition (Oryctolagus cuniculus [11]): 7.4%
inhibition [1]: 93.5%

COCOCCOc1cc(OC)ccc1C[S+]([O-])c1ncccc1C(=O)Nc1ccncc1 (stereo not given)
half-life [3]: < 1.2 min
half-life [4]: 2.75 h
IC50 (Oryctolagus cuniculus [12]): 2 µM
inhibition in vivo at 3 mg/kg (Rattus norvegicus [13]): 14.4%
inhibition in vivo at 10 mg/kg (Rattus norvegicus [14]): 76.6%

O=C(NC1CCN(Cc2ccccc2)CC1)c1cccnc1[S+]([O-])C(c1ccccc1)c1ccccc1 (stereo not given)
inhibition (Rattus norvegicus [15]): inactive

COCOc1cc(OC)ccc1C[S+]([O-])c1ncccc1C(=O)Nc1ccncc1 (stereo not given)
half-life [3]: < 1.2 min
half-life [4]: 8.25 h
IC50 (Oryctolagus cuniculus [12]): 2.2 µM
inhibition in vivo at 100 mg/kg (Rattus norvegicus [10]): 37.7%

COc1ccnc(C[S+]([O-])c2nc3ccc(OC(F)F)cc3[nH]2)c1OC (stereo not given) [PANTOPRAZOLE]
half-life [8]: 70.2 min
half-life [9]: 23.1 h

COc1ccc(C[S+]([O-])c2ncccc2C(=O)Nc2ccncc2)c(OCCF)c1 (stereo not given)
half-life [3]: < 1.2 min
half-life [4]: 3.3 h
ED50 (Rattus norvegicus [5]): 8.1 mg/kg
IC50 [6]: > 100 µM
IC50 [7]: 1.7 µM

COc1cc(OC)c(C[S+]([O-])c2ncccc2C(=O)Nc2ccncc2)cc1Br (stereo not given)
half-life [3]: 4.2 min
half-life [4]: 28.8 h
IC50 [7]: 1.9 µM
inhibition in vivo at 100 mg/kg (Rattus norvegicus [10]): 34.8%

COc1ccc2[nH]c([S+]([O-])Cc3ncc(C)c(OC)c3C)nc2c1 (stereo not given) [OMEPRAZOLE]
half-life [8]: 19.2 min
half-life [9]: 10.5 h
ED50 (Rattus norvegicus [5]): 4.1 mg/kg

CCOc1ccc(C[S+]([O-])c2ncccc2C(=O)Nc2ccncc2)c(OCC)c1 (stereo not given)
half-life [3]: < 1.2 min
half-life [4]: 0.49 h
ED50 (Rattus norvegicus [5]): 11.2 mg/kg
IC50 [6]: > 100 µM
IC50 [7]: 0.4 µM

O=C(Nc1ccccc1)c1cccnc1[S+]([O-])C(c1ccccc1)c1ccccc1 (stereo not given)
inhibition [1]: 5%

O=C(Nc1cccnc1)c1cccnc1[S+]([O-])C(c1ccccc1)c1ccccc1 (stereo not given)
inhibition [1]: 43.7%
inhibition (Rattus norvegicus [16]): inactive

COc1cc(C[S+]([O-])c2ncccc2C(=O)Nc2ccncc2)cc(OC)c1OC (stereo not given)
half-life [3]: 462 min
inhibition [1]: 11.3%

Cc1ccc(C(c2ccc(C)cc2)[S+]([O-])c2ncccc2C(=O)Nc2cccc3ncccc23)cc1 (stereo not given)
inhibition [1]: 74.1%
inhibition in vivo at 100 mg/kg (Rattus norvegicus [10]): 30.4%

COc1cccc(OC)c1C[S+]([O-])c1ncccc1C(=O)Nc1ccncc1 (stereo not given)
half-life [3]: 39.6 min
half-life [4]: 38.5 h
IC50 [6]: > 100 µM
IC50 [7]: 26 µM
inhibition in vivo at 10 mg/kg (Rattus norvegicus [14]): 12.7%
inhibition in vivo at 100 mg/kg (Rattus norvegicus [10]): 60.7%

COc1ccc(C[S+]([O-])c2ncccc2C(=O)Nc2ccncc2)c(OC)c1 (stereo not given)
half-life [3]: < 1.2 min
half-life [4]: 0.84 h
half-life [8]: 2310 min
half-life [9]: > 100 h
ED50 (Rattus norvegicus [5]): 4.2 mg/kg
IC50 [6]: > 100 µM
IC50 [7]: 0.59 µM

COc1cc(OC)c(OC)cc1C[S+]([O-])c1ncccc1C(=O)Nc1ccncc1 (stereo not given)
half-life [3]: < 1.2 min
half-life [4]: 0.14 h
IC50 [6]: > 100 µM
inhibition [1]: 32.5%
inhibition in vivo at 100 mg/kg (Rattus norvegicus [10]): 21.7%

O=c1c2cccnc2sn1-c1ccncc1
IC50 [6]: 0.22 µM

O=C(Nc1cccc2ccccc12)c1cccnc1[S+]([O-])C(c1ccccc1)c1ccccc1 (stereo not given)
inhibition (Oryctolagus cuniculus [2]): inactive

O=c1c2cccnc2sn1-c1ccccc1
IC50 [6]: 0.19 µM

CC(C)Cn1sc2ncccc2c1=O
IC50 [6]: 0.53 µM

O=C(Nc1ccncc1)c1cccnc1[S+]([O-])C(c1ccccc1)c1ccccc1 (stereo not given)
inhibition [1]: 55%
inhibition in vivo at 100 mg/kg (Rattus norvegicus [10]): 30.2%

O=C(Nc1ccc2ncccc2c1)c1cccnc1[S+]([O-])C(c1ccccc1)c1ccccc1 (stereo not given)
inhibition [1]: 61.8%
inhibition in vivo at 100 mg/kg (Rattus norvegicus [10]): 21.7%

O=C(Nc1nccs1)c1cccnc1[S+]([O-])C(c1ccccc1)c1ccccc1 (stereo not given)
inhibition [1]: 14.7%

Cc1cc(C)c2ccc(NC(=O)c3cccnc3[S+]([O-])C(c3ccccc3)c3ccccc3)nc2n1 (stereo not given)
inhibition [1]: 68.6%
inhibition (Rattus norvegicus [16]): inactive

O=C(Nc1cnccn1)c1cccnc1[S+]([O-])C(c1ccccc1)c1ccccc1 (stereo not given)
inhibition (Oryctolagus cuniculus [2]): inactive

COc1ccc(C[S+]([O-])c2ncccc2C(=O)Nc2ccncc2)c(OC)c1C (stereo not given)
half-life [3]: 7.2 min
half-life [4]: 11.6 h
IC50 [6]: > 100 µM
IC50 [7]: 16.6 µM

COc1ccc(C[S+]([O-])c2ncccc2C(=O)Nc2ccncc2)c(OC)c1OC (stereo not given)
half-life [3]: 27 min
half-life [4]: 116 h
inhibition [1]: 19.6%

COc1ccc(C[S+]([O-])c2ncccc2C(=O)Nc2ccncc2)cc1 (stereo not given)
half-life [3]: 128 min
inhibition [1]: 33.1%
inhibition in vivo at 100 mg/kg (Rattus norvegicus [10]): 44.4%

COc1cc(OC)c(C[S+]([O-])c2ncccc2C(=O)Nc2ccncc2)c(OC)c1 (stereo not given)
half-life [3]: < 1.2 min
half-life [4]: < 0.03 h
half-life [8]: 17.4 min
ED50 (Rattus norvegicus [5]): 6.8 mg/kg
IC50 [6]: 7.3 µM
IC50 [7]: 1.2 µM

O=C(Nc1ccccn1)c1cccnc1[S+]([O-])C(c1ccccc1)c1ccccc1 (stereo not given)
Inhibition (Oryctolagus cuniculus [11]): 8%

Cc1ccc2cccc(NC(=O)c3cccnc3[S+]([O-])C(c3ccccc3)c3ccccc3)c2n1 (stereo not given)
inhibition [1]: 24.4%

O=C(Nc1ncccn1)c1cccnc1[S+]([O-])C(c1ccccc1)c1ccccc1 (stereo not given)
inhibition (Oryctolagus cuniculus [2]): inactive

COc1ccc(C[S+]([O-])c2ncccc2C(=O)Nc2ccncc2)c(OCCO)c1 (stereo not given)
half-life [3]: < 1.2 min
half-life [4]: 1.78 h
IC50 [7]: 59 µM
